Common to all, as to assay type: functional
For assay [1], the system named is Mycobacterium tuberculosis. Put plainly: Antitubercular activity against INH, SM, RFP, EMB, PAS, Prothionamide 1321, Capreomycin-resistant Mycobacterium tuberculosis 14862 assessed as bacterial growth inhibition incubated for 7 days by MABA. The following applies: Mycobacterium tuberculosis, 14862, 168 h; time 7 day. Summed up:
(§1)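 Microplate alamar blue assay. H37Rv or clinical isolates were grown to late log phase in 7H9 broth with glycerol, Tween 80 and ADC, then 2 × 10⁵ CFU added to two-fold dilutions. Final range 32–0.5 μg/mL, lowered to 2–0.016 μg/mL for active compounds. 37 °C, 7 days, then alamar blue 16 h. Fluorescence 530/590 nm. MIC is the lowest concentration giving ≥90% reduction; INH and RFP were controls.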
In general terms: Alamar Blue is a resazurin reagent that responds to reducing activity.

Assay [2] concerns Mycobacterium tuberculosis. Put plainly: Antitubercular activity against linezolid resistant Mycobacterium tuberculosis assessed as inhibition of bacterial growth incubated for 7 days by MABA. The settings on record: 168 h, time 7 day.
The test system of assay [3] is Mycobacterium tuberculosis. Put plainly: Antitubercular activity against INH, SM, RFP, EMB, RBT, PAS, OLFX-resistant Mycobacterium tuberculosis 13946 assessed as bacterial growth inhibition incubated for 7 days by MABA. The settings on record: Mycobacterium tuberculosis, 13946, 168 h; time 7 day. The method in brief:
as §1

Values after ≈ are worked out from the molar mass of the structure shown.

For the compound `CC(=O)NC[C@@H]1OC(=O)N2Cc3cc(-c4ccc(-c5nnn(C)n5)nc4)c(F)cc3O[C@@H]12`, the MIC worked out at 0.85 mg/L (≈ 1.93 µM) in assay [1], 2.32 mg/L (≈ 5.28 µM) in assay [2] and 0.39 mg/L (≈ 0.888 µM) in assay [3].
In the same order, the values of `CC(=O)NC[C@@H]1OC(=O)N2Cc3cc(-c4ccc(C#N)nc4)c(F)cc3O[C@@H]12` are 0.82 mg/L (≈ 2.14 µM), 3.63 mg/L (≈ 9.49 µM) and 0.48 mg/L (≈ 1.26 µM).
For `NNC(=O)c1ccncc1` [ISONIAZID], the results for the MIC in assay [1] and in assay [3] were more than 10 mg/L and 2.38 mg/L (≈ 17.4 µM), respectively.
Consider `CC(=O)NC[C@H]1CN(c2ccc(N3CCOCC3)c(F)c2)C(=O)O1` [LINEZOLID], for which, in assay [2], the MIC turned out to be 14.5 mg/L (≈ 43.1 µM).
On to `CO[C@H]1/C=C/O[C@@]2(C)Oc3c(C)c(O)c4c(O)c(c(/C=N/N5CCN(C)CC5)c(O)c4c3C2=O)NC(=O)/C(C)=C\C=C\[C@H](C)[C@H](O)[C@@H](C)[C@@H](O)[C@@H](C)[C@H](OC(C)=O)[C@@H]1C` [RIFAMPIN], for which the MIC in assay [1] and in assay [3] was more than 10 mg/L each time.

A word on the MIC: it is the smallest concentration in the dilution series that meets the test's criterion for growth inhibition.

For the origin of these results see ChEMBL document CHEMBL4837188, “Identification of Novel Tricyclic Benzo[1,3]oxazinyloxazolidinones as Potent Antibacterial Agents with Excellent Pharmacokinetic Profiles against Drug-Resistant Pathogens” (J Med Chem, 2021).
